We go through 90 compounds from PubChem BioAssay AID493091 (Sanford-Burnham Center for Chemical Genomics, 2011).

Values joined by “and” are separate entries in the source; they are usually repeats but may differ in a detail not shown here. Identical values can stand only once. Screen size: about 340,000 compounds; about 3,000 (0.88%) were called active.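 How the source made its calls: active means inhibition above about 50% at 20 µM (limit read from the data); inactive means the rest.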 The entries come from a sample that favours actives as a whole. More than one record can exist for a structure, and the calls need not agree.

For this test, the target named is Carboxy-terminal domain RNA polymerase II polypeptide A small phosphatase 1 (Homo sapiens) (UniProt Q9GZU7). As to the kind of experiment: inhibition of human SCP1 dephosphorylation activity – biochemical, colorimetric, uHTS, primary screen (AID 493091).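 Further: plate controls were DMSO wells with enzyme for no effect and wells lacking enzyme for full effect.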 The note with it: Recombinant Scp1, phosphopeptide, malachite green phosphate absorbance; at 20 µM; stronger effect = higher value. In a few lines: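 Test system: SCP-1 catalytic domain; Buffer or medium: Acidic Tris acetate buffer with magnesium and detergent; Also added: Phosphorylated 17-residue peptide substrate; Compound: single 20 µM dose, 1% DMSO; Schedule: enzyme reaction 45 min at room temperature, colour 5 min, stabilisation 30 min; Signal: Phosphate-binding colour reagent, absorbance read at 630 nm.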
Carboxy-terminal domain RNA polymerase II polypeptide A small phosphatase 1 (Homo sapiens), sequence (Q9GZU7 76-261 limits assumed): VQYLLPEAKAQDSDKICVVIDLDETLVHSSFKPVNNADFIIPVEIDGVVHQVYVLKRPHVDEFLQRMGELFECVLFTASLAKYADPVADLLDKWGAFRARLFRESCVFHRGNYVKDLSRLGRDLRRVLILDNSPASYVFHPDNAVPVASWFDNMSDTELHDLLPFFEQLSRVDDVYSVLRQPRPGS
As for `COc1ccc(C2C3=C(OC(C)=O)c4ccccc4C3=Nc3c2c(=O)n(C)c(=O)n3C)cc1` (stereo not given), the inhibition was -10.3% (inactive).
The figure for `Cc1nn(-c2cc(Cl)ccc2N)c(=O)c2ccccc12` is 60.1% (active); for `CCOc1ccccc1Nc1nnc(SCC(=O)NCC2CCCO2)s1` (stereo not given) it is -9.59% (inactive).
Turning to `Cc1ccc(S(=O)(=O)NCC(C)NS(C)(=O)=O)cc1` (stereo not given), the inhibition was -4.62% (inactive).
The same measure for `Cc1c(CCC(=O)O)c(=O)oc2cc3occ(-c4ccccc4)c3cc12`: -18.2% (inactive).
Regarding `COc1ccc(OC)c(S(=O)(=O)NCCC(C)C)c1`, the inhibition is -1.08% (inactive).
For the compound `O=c1c(Cl)c(NCc2ccc(F)cc2Cl)cnn1C12CC3CC(CC(C3)C1)C2`, the inhibition was 17.9% (inactive).
The same measure for `Cc1ccc(SCC(=O)NC(=O)NCc2ccco2)c(C)c1`: 70% (active).
The figure for `CC(=O)c1ccc(N2CCN(C(=O)c3ccc(Cl)c(S(=O)(=O)NC4CC4)c3)CC2)c(F)c1` is -5.7% (inactive).
For `COc1ccc(C(=O)C2CCCN(Cc3cccn3-c3ccccn3)C2)c(C)c1` (stereo not given), the inhibition is -4.92% (inactive).
The same measure for `COCCNC(=O)c1snc2ccc(Cl)cc12`: -6.6% (inactive); for `Cc1nn(Cc2ccccc2)c(C)c1C(=O)NCCN1C(=O)S/C(=C\c2ccc(F)cc2)C1=O`: -5.22% (inactive); for `CS(=O)(=O)C1=NN2C(=N)/C(=C\c3ccc(OCCOc4ccccc4)cc3)C(=O)N=C2S1`: 50.3% (active).
The same measure for `N#C/C=C/N1CCN(Cc2ccc3c(c2)OCO3)CC1`: -12.3% (inactive); for `CNC1(c2nnnn2-c2c(C)cccc2C)CCOC(C)(C)C1` (stereo not given): -10.7% (inactive).
The figure for `O=C(CNC(=O)c1ccc(Br)o1)Nc1ccccc1` is -5.1% (inactive); for `CN(C)C=NC(=O)c1cccn1-c1ncc(C(F)(F)F)cc1Cl` it is -4.15% (inactive); for `O=C(N/N=C/c1ccco1)c1ccc(C(=O)N/N=C/c2ccco2)o1` it is 83.9% (active).
For `O=C(NCCC1=CCCCC1)c1ccc(-n2cncn2)cc1`, the inhibition is 0.7% (inactive).
With `O=C(NCc1ccccn1)C1CCN(S(=O)(=O)c2ccc(Br)cc2)CC1`, the inhibition is 3.99% (inactive).
The same measure for `C/C(=N\Nc1ncc(Cl)cc1Cl)c1ccc(S(=O)(=O)NCc2ccco2)cc1`: -6.85% (inactive); for `Cc1ccc(C(=O)NNC(=O)c2cc3cc4ccccc4nc3s2)cc1`: 83.1% (active).
In the case of `CC(Oc1ccc(-c2ccccc2)c(F)c1)c1ccn(S(=O)(=O)c2cccc3ccccc23)n1` (stereo not given), the inhibition is -13.9% (inactive).
For the compound `CC(NC(=O)COc1ccc(-c2ccccc2)cc1)C1CCCO1` (stereo not given), the inhibition is -2.02% (inactive).
For `NC(=O)c1nsc(C(=O)N(CCCN2CCOCC2)C(C(=O)NC2CCCCC2)c2ccc(Cl)cc2)c1N` (stereo not given), the inhibition is -5.84% (inactive).
The figure for `CSc1ccc(C#N)cc1NC(=O)c1cccc(Cl)c1` is -21.5% (inactive); for `COc1ccc(Cl)cc1NC(=O)CCS(=O)(=O)c1ccc(Br)cc1` it is 94.5% (active).
The figure for `O=C(Cc1ccc([N+](=O)[O-])cc1)N/N=C/c1ccco1` is -11.8% (inactive).
The same measure for `Clc1ccc(CSc2nnc3c(n2)[nH]c2ccccc23)cc1`: -4.5% (inactive).
For the compound `COCCNC(=S)N1CCN(C)CC1`, the inhibition was -7.43% (inactive).
The same measure for `COc1ccc2oc(C(=O)NCC(Cc3ccccc3)N(C)C)c(C)c2c1` (stereo not given): -2.96% (inactive).
The figure for `CN(C)[C@@H]1C(=O)C(C(N)=O)=C(O)[C@@]2(O)C(=O)C3=C(O)c4c(O)ccc(Cl)c4[C@@H](O)[C@H]3C[C@@H]12` is -6.29% (inactive); for `O=C(CCNC(=O)c1ccccc1Cl)NN=Cc1ccco1` it is 10.6% (inactive).
Consider `COc1ccc(NC(=O)CN(C)C(=O)c2cc(-c3ccc(C)o3)nc3ccccc23)cc1`, for which the inhibition is -3.85% (inactive).
The same measure for `CCOC(=O)C1=C(NC(=S)NC(=O)c2ccccc2)c2ccccc2CC1(C)C`: -6.2% (inactive); for `COc1ccc(C(=O)NCc2nnc(SCC(=O)NC3=NCCS3)n2C)cc1`: -3.07% (inactive).
For `COc1ccc2[nH]c(=S)cc(C)c2c1`, the inhibition was -4.32% (inactive).
Turning to `COc1ccc(OC)c(NC(=O)Cc2cccs2)c1`, the inhibition was 14.5% (inactive).
In the case of `O=C(N/N=C/c1ccc(Br)o1)c1cncc(Br)c1`, the inhibition was 0.65% (inactive).
As to `CC1CCN(C(=O)Cn2nnnc2CN2CCOCC2)CC1`, the inhibition was -6.52% (inactive).
The same measure for `CCN(CC)c1ccc([N+](=O)[O-])cc1C(=O)O`: -4.84% (inactive); for `CCOc1ccc(OCC)c(NC(=O)CCS(=O)(=O)c2ccc(C)cc2)c1`: -14.2% (inactive); for `O=C(c1cc2c(s1)CCC2)N1CCN(c2ccccc2)CC1`: 51.2% (active).
Turning to `CC(C)CCOc1ccc(C(=O)C[N+]2(C)CCOCC2)cc1`, the inhibition was 51% (active).
On to `CCOc1ccc(S(=O)(=O)N/N=C(\C)c2ccc(Cl)c(Cl)c2Cl)cc1`, for which the inhibition is -6.85% (inactive).
Turning to `O=S(=O)(Nc1ccc(O)c2ccccc12)c1ccc(OC(F)(F)F)cc1`, the inhibition is -14.4% (inactive).
Turning to `CC(C)(C)OC(=O)NCCCCCNC(=O)c1[nH]cnc1C(=O)Nc1nccs1`, the inhibition was -11.3% (inactive).
Turning to `O=c1c(-c2ccccc2)cnc2n1CCS2`, the inhibition is -9.56% (inactive).
Turning to `c1ccc(CSc2nnc(-c3ccco3)c(-c3ccco3)n2)cc1`, the inhibition is 79.2% (active).
As for `O=C(CN1CCN(c2ccc(Cl)cc2)CC1)NCc1cccs1`, the inhibition was 3.78% (inactive).
The same measure for `Nc1ccc(C(=O)NCc2ccccc2)cc1`: -1.69% (inactive).
With `C/C=C\C=C\C(=O)N1CC2(CC(c3cccc(NC(=O)/C(C)=C\C)c3)=NO2)C[C@H]1C(N)=O` (stereo not given in full), the inhibition is 34.8% (inactive).
The figure for `Cc1ccc(CCCOC(=O)C[N+]2(C)CCCC2)cc1` is 101% (active).
`Cc1ccccc1NC(=O)CSC(=O)c1ccccc1`: the inhibition is -4.57% (inactive).
As to `Cc1ccc(NC(=O)CN(C)C(=O)c2ccc(Br)o2)cc1`, the inhibition was 1.38% (inactive).
The figure for `CCOc1cc(NC(=O)CCl)c(OCC)cc1NC(C)=O` is -1.31% (inactive); for `O=C(O)c1ccccc1-c1ccccc1C(=O)NCc1cccnc1` it is -6.94% (inactive); for `O=C(Cn1cc(/C=N/NC(=O)c2cccc(C(F)(F)F)c2)c2ccccc21)Nc1ccc(F)cc1` it is 90.8% (active).
With `COc1cc(SC)ccc1C(=O)N(Cc1ccccc1)c1ccccc1`, the inhibition was -9.22% (inactive).
The same measure for `CC(C)NC(=O)C(c1ccc(F)cc1)N(C(=O)CCC(=O)Nc1ccccn1)c1ccccc1F` (stereo not given): -5.49% (inactive); for `O=C(N/N=C/c1ccccc1O)/C(=C/c1ccccc1)CCO`: -13.2% (inactive).
The same measure for `C[C@@H]1CN([C@@H](C)CO)C(=O)c2cc(NC(=O)C3CC3)ccc2O[C@H]1CN(C)C`: -8.19% (inactive); for `CN(c1ccccc1)S(=O)(=O)c1cccc(C(=O)NNC(=O)c2ccncc2)c1`: -6.19% (inactive).
The figure for `CSc1nnc(SCc2nc3sc(C(=O)O)c(C)c3c(=O)[nH]2)s1` is 74% (active); for `Cc1c(Cl)c([N+](=O)[O-])nn1CCCC(=O)NC(C)c1ccccc1` (stereo not given) it is -27.1% (inactive).
In the case of `COCCn1c(C)cc(C(=O)COC(=O)CNC(=O)c2ccco2)c1C`, the inhibition was -7.15% (inactive).
The figure for `O=C(COc1ccc(Cl)cc1)Nc1ccccc1CO` is -5.63% (inactive).
The figure for `CC1(C)CC(CNCCC(c2ccc(F)cc2)c2ccco2)CCO1` (stereo not given) is -5.21% (inactive); for `Cc1nn2c3cc(N4CCOCC4)ccc3nc2c2ccccc12` it is 7.49% (inactive); for `CCOC(=O)CCc1c(C)c2ccc(OCc3nn[nH]n3)c(C)c2oc1=O` it is 2.8% (inactive).
The figure for `COc1ccccc1N(C)C(=O)c1cc(S(=O)(=O)N2CCc3ccccc32)cn1C` is -4.84% (inactive).
`COc1ccc(Cl)cc1C=CC=NNC(=O)c1ccncc1`: the inhibition is 54.2% (active).
Regarding `Cc1c(CCC(=O)O)c(=O)oc2cc(OCc3ccc(Br)cc3)ccc12`, the inhibition was 53.3% (active).
The same measure for `Cc1noc(C)c1-c1ccc2ncnc(NC(C)c3ccco3)c2c1` (stereo not given): 8.09% (inactive); for `N#CCCN1CCN(S(=O)(=O)c2ccc(S(=O)(=O)NC3CCCCC3)cc2)CC1`: -9.7% (inactive); for `CCOC(=O)c1oc2c(CN3CCN(CCO)CC3)c(O)c(CC)cc2c(=O)c1-c1nc2ccccc2s1`: -2.5% (inactive).
The figure for `Cc1ccc(NC(=O)COc2ccc(/C=N\NC(=O)c3cccnc3)cc2)cc1C` is 73% (active); for `C[C@H](NC(=O)c1nc[nH]c1C(=O)NCC(=O)OC(C)(C)C)C(=O)OCc1ccccc1` it is -3.03% (inactive); for `C=CCn1c(=S)[nH]c2nc3c(cc2c1=O)COC(C)(C)C3` it is -8.72% (inactive).
The figure for `COc1ccc2cc(C3=CC(=O)C[C@H](c4ccc5c(c4)OCO5)C3)ccc2c1` is -11% (inactive); for `COc1cc(/C=C/c2ccc(/C=C/c3cc(OC)c(OC)c(OC)c3)cc2)cc(OC)c1OC` it is 4.65% (inactive).
For `CCOc1ccc(Nc2nc(Cc3nnc(SCC(=O)NC4CCCC4)n3C)cs2)cc1`, the inhibition is -5.22% (inactive).
The figure for `O=C(COC(=O)c1cnc(Cl)c(Cl)c1)NCc1ccco1` is 53.3% (active); for `O=C(NCCCNCc1ccccc1)c1ccc(/C=N/O)nc1` it is -4.62% (inactive).
The same measure for `COc1ccc(CN2CCC(n3nccc3NC(=O)CCCc3ccccc3)CC2)cc1C`: 6.87% (inactive); for `CO/N=C(\C(=O)N[C@@H]1C(=O)N2C(C(=O)O)=C(COC(C)=O)CS[C@H]12)c1csc(N)n1` (stereo in doubt): 69.7% (active) and 11.4% (inactive) and 72.2% (active).
The figure for `O=[N+]([O-])c1cc(S(=O)(=O)Nc2cccc(Cl)c2)ccc1N=Nc1c(O)[nH]c2ccccc12` is 52.2% (active); for `COc1ccc(C(=O)N(CCN2CCOCC2)CC(=O)NC2CCCC2)cc1OC` it is -4.37% (inactive); for `CN(C)CCCN(C(=O)c1ccc(S(=O)(=O)N2CCCCCC2)cc1)c1nc2ccc(Br)cc2s1` it is 11.7% (inactive).
Regarding `O=C(Nc1ccc(Cl)cc1)C1c2cccc[n+]2CC(=O)N1Cc1ccc2c(c1)OCO2` (stereo not given), the inhibition was 39.5% (inactive).

One may read the inhibition as the relative decrease from the control value, in per cent.
